Laboratory results as given in ChEMBL document CHEMBL3526056, “Characterization of in vitro glucuronidation clearance of a range of drugs in human kidney microsomes: comparison with liver and intestinal glucuronidation and impact of albumin” (Drug Metab Dispos, 2012).

What was measured:
[1] = Unbound intrinsic glucuronidation clearance in human intestinal microsomes at 1 uM after 30 to 60 mins by LC-MS/MS analysis in presence of UDP-glucuronosyltransferase; assay type: ADME, Intestine, Microsome
In short: (§1)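 Alamethicin-activated pooled microsomes (HLM 150 donors; HKM 8; HIM 18). Drug at 1 μM final, preincubated 5 min at 37°C in 0.1 M phosphate pH 7.1 with 3.45 mM MgCl2, 1.15 mM EDTA, 115 μM saccharic acid lactone. Started with […] cofactor (5 mM final), 30–60 min. Cofactor-free controls. Parent depletion by LC-MS/MS, single-exponential k. Corrected by HLM-dialysis fu,inc. Duplicates; n=3 (HIM n=1).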

[2] = biological target: T1, UDP-glucuronosyltransferase 1A3 (Homo sapiens, UniProt P35503); assay: Ratio of UGT1A3-mediated unbound intrinsic glucuronidation clearance in human intestinal microsomes to UGT1A3-mediated unbound intrinsic glucuronidation clearance in human liver microsomes at 1 uM in presence of 1% bovine serum albumin; assay type: ADME
T1 sequence (P35503 whole entry): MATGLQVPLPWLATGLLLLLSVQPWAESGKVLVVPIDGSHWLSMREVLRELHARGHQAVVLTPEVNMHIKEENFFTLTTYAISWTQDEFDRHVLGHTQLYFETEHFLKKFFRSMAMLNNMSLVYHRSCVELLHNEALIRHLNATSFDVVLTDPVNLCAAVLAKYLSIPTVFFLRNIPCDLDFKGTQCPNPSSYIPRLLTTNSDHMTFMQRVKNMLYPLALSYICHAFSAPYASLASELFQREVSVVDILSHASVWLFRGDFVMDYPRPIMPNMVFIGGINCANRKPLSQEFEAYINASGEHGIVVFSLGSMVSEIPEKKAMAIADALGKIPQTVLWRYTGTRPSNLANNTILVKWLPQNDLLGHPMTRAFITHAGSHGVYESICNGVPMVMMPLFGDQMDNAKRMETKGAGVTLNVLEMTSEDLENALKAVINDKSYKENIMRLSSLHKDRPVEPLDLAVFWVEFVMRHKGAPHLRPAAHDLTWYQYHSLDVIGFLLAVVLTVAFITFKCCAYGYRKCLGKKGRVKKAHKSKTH
In short: (§2)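 Ratios of mean unbound CLint,UGT, each scaled per g tissue, between pooled liver, kidney and intestinal microsomes. Values come from 1 μM substrate-depletion assays in pH 7.1 phosphate at 37°C, run with or without BSA (1% for acids, 2% for bases/neutral drugs). Corrected for nonspecific binding. Kidney and liver n = 3; intestine n = 1; each in duplicate.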

[3] = Glucuronidation clearance in human liver microsomes; assay type: ADME
[4] = Fraction unbound in human plasma
Liver microsome [5] = assay: Fraction unbound in human liver microsomes at 1 uM after 30 to 60 mins by LC-MS/MS analysis in presence of 1% bovine serum albumin; assay type: ADME; details: microsomes, 1 µM
[6] = Unbound intrinsic glucuronidation clearance in human kidney microsomes at 1 uM after 30 to 60 mins by LC-MS/MS analysis in presence of UDP-glucuronosyltransferase and 1% bovine serum albumin; assay type: ADME, microsome
Liver microsome [7] = assay: Fraction metabolized glucuronidation in human liver microsomes in presence of UDP-glucuronosyltransferase and bovine serum albumin; assay type: ADME
Liver microsome [8] = assay: Fraction metabolized glucuronidation in human liver microsomes in presence of UDP-glucuronosyltransferase; assay type: ADME
[9] = biological target: T1, UDP-glucuronosyltransferase 1A3; assay: Drug metabolism in human kidney microsomes assessed as UGT1A3-mediated unbound intrinsic glucuronidation clearance at 1 uM after 30 to 60 mins by LC-MS/MS analysis in presence of 1% bovine serum albumin; assay type: ADME
[10] = biological target: T1, UDP-glucuronosyltransferase 1A3; assay: Ratio of UGT1A3-mediated unbound intrinsic glucuronidation clearance in human kidney microsomes to UGT1A3-mediated unbound intrinsic glucuronidation clearance in human intestinal microsomes at 1 uM; assay type: ADME; in short: as §2
[11] = biological target: T1, UDP-glucuronosyltransferase 1A3; assay: Ratio of UGT1A3-mediated unbound intrinsic glucuronidation clearance in human kidney microsomes to UGT1A3-mediated unbound intrinsic glucuronidation clearance in human liver microsomes at 1 uM in presence of 1% bovine serum albumin; assay type: ADME; in short: as §2
[12] = Ratio of unbound intrinsic glucuronidation clearance in human kidney microsomes in presence of 1% bovine serum albumin to unbound intrinsic glucuronidation clearance in human kidney microsomes in absence of bovine serum albumin; assay type: ADME, microsome
In short: (§3)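 Unbound intrinsic glucuronidation clearance measured by parent-drug depletion in intestinal or kidney microsomes, once with 1% BSA and once without, under otherwise matched conditions (1 μM drug, pH 7.1 phosphate, 5 mM cofactor, 37°C). Each value was corrected for fu,inc. The ratio is the mean clearance with BSA over the mean without.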

[13] = biological target: T1, UDP-glucuronosyltransferase 1A3; assay: Ratio of UGT1A3-mediated unbound intrinsic glucuronidation clearance in human intestinal microsomes to UGT1A3-mediated unbound intrinsic glucuronidation clearance in human liver microsomes at 1 uM; assay type: ADME; in short: as §2
[14] = Unbound intrinsic glucuronidation clearance in human kidney microsomes at 1 uM after 30 to 60 mins by LC-MS/MS analysis in presence of UDP-glucuronosyltransferase; assay type: ADME, microsome; in short: as §1
[15] = Glucuronidation clearance in human liver microsomes in presence of bovine serum albumin; assay type: ADME
Liver microsome [16] = assay: Unbound intrinsic glucuronidation clearance in human liver microsomes at 1 uM after 30 to 60 mins by LC-MS/MS analysis in presence of UDP-glucuronosyltransferase and 1% bovine serum albumin; assay type: ADME
[17] = Ratio of unbound intrinsic glucuronidation clearance in human intestinal microsomes in presence of 1% bovine serum albumin to unbound intrinsic glucuronidation clearance in human intestinal microsomes in absence of bovine serum albumin; assay type: ADME, Intestine, Microsome; in short: as §3
[18] = biological target: T1, UDP-glucuronosyltransferase 1A3; assay: Drug metabolism in human intestinal microsomes assessed as UGT1A3-mediated unbound intrinsic glucuronidation clearance at 1 uM after 30 to 60 mins by LC-MS/MS analysis; assay type: ADME, Intestine
Liver microsome [19] = assay: Ratio of unbound intrinsic glucuronidation clearance in human liver microsomes in presence of 1% bovine serum albumin to unbound intrinsic glucuronidation clearance in human liver microsomes in absence of bovine serum albumin; assay type: ADME
In short: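 Ratio of mean unbound CLint,UGT in pooled human liver microsomes with 1% BSA to that without BSA. Both come from 1 μM depletion assays at 37°C in pH 7.1 phosphate buffer, with parent drug measured by LC-MS/MS. BSA runs were quenched in double-volume ice-cold acetonitrile. Each condition was corrected by its own equilibrium-dialysis fu,inc. n = 3, duplicates.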

[20] = biological target: T1, UDP-glucuronosyltransferase 1A3; assay: Ratio of UGT1A3-mediated unbound intrinsic glucuronidation clearance in human kidney microsomes to UGT1A3-mediated unbound intrinsic glucuronidation clearance in human liver microsomes at 1 uM; assay type: ADME; in short: as §2
Liver microsome [21] = assay: Unbound intrinsic glucuronidation clearance in human liver microsomes at 1 uM after 30 to 60 mins by LC-MS/MS analysis in presence of UDP-glucuronosyltransferase; assay type: ADME; in short: as §1
[22] = biological target: T1, UDP-glucuronosyltransferase 1A3; assay: Drug metabolism in human liver microsomes assessed as UGT1A3-mediated unbound intrinsic glucuronidation clearance at 1 uM after 30 to 60 mins by LC-MS/MS analysis; assay type: ADME
[23] = Fraction unbound in human liver microsomes at 1 uM after 30 to 60 mins by LC-MS/MS analysis; assay type: ADME
[24] = biological target: T1, UDP-glucuronosyltransferase 1A3; assay: Drug metabolism in human kidney microsomes assessed as UGT1A3-mediated unbound intrinsic glucuronidation clearance at 1 uM after 30 to 60 mins by LC-MS/MS analysis; assay type: ADME
In short: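 Pooled human kidney microsomes (8 donors), alamethicin-activated. […] Started with cofactor (5 mM in incubation) and run 30–60 min. Parent depletion measured by LC-MS/MS; single-exponential k; corrected by equilibrium-dialysis fu,inc. Duplicates, three occasions.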

[25] = biological target: T1, UDP-glucuronosyltransferase 1A3; assay: Drug metabolism in human liver microsomes assessed as UGT1A3-mediated unbound intrinsic glucuronidation clearance at 1 uM after 30 to 60 mins by LC-MS/MS analysis in presence of 1% bovine serum albumin; assay type: ADME
[26] = biological target: T1, UDP-glucuronosyltransferase 1A3; assay: Drug metabolism in human intestinal microsomes assessed as UGT1A3-mediated unbound intrinsic glucuronidation clearance at 1 uM after 30 to 60 mins by LC-MS/MS analysis in presence of 1% bovine serum albumin; assay type: ADME, Intestine
[27] = biological target: T1, UDP-glucuronosyltransferase 1A3; assay: Ratio of UGT1A3-mediated unbound intrinsic glucuronidation clearance in human kidney microsomes to UGT1A3-mediated unbound intrinsic glucuronidation clearance in human intestinal microsomes at 1 uM in presence of 1% bovine serum albumin; assay type: ADME; in short: as §2
[28] = Fraction unbound in human kidney microsomes at 1 uM after 30 to 60 mins by LC-MS/MS analysis; assay type: ADME
[29] = Clearance in iv dosed human; assay type: ADME, organism-based; details: in vivo
[30] = Unbound intrinsic glucuronidation clearance in human intestinal microsomes at 1 uM after 30 to 60 mins by LC-MS/MS analysis in presence of UDP-glucuronosyltransferase and 1% bovine serum albumin; assay type: ADME, Intestine, Microsome
[31] = Fraction unbound in human intestinal microsomes at 1 uM after 30 to 60 mins by LC-MS/MS analysis; assay type: ADME, Intestine, Microsome

CL free [1]: 21.3 µL/min/mg
Ratio [2]: 0.119
CLhep predicted [3]: 0.596 L/h/kg
fraction unbound [4]: 0.005
Fu (Liver microsome [5]): 0.07
CL free [6]: 34.3 µL/min/mg
Drug metabolism (Liver microsome [7]): 1
Drug metabolism (Liver microsome [8]): 1
CL free [9]: 0.439 mL/min/g
Ratio [10]: 0.284
Ratio [11]: 0.028
Ratio [12]: 1.6
Ratio [13]: 0.142
CL free [14]: 9.72 µL/min/mg
CLhep predicted [15]: 0.596 L/h/kg
CL free (Liver microsome [16]): 395 µL/min/mg
Ratio [17]: 1.6
CL free [18]: 0.438 mL/min/g
Ratio (Liver microsome [19]): 1.6
Ratio [20]: 0.04
CL free (Liver microsome [21]): 76.9 µL/min/mg
CL free [22]: 3.08 mL/min/g
fraction unbound at 1 µM [23]: 0.65
CL free [24]: 0.124 mL/min/g
CL free [25]: 15.8 mL/min/g
CL free [26]: 1.88 mL/min/g
Ratio [27]: 0.233
fraction unbound at 1 µM [28]: 0.48
clearance [29]: 0.739 L/h/kg
CL free [30]: 91.4 µL/min/mg
fraction unbound at 1 µM [31]: 0.48
Structure (SMILES): CCCc1nc2c(C)cc(-c3nc4ccccc4n3C)cc2n1Cc1ccc(-c2ccccc2C(=O)O)cc1
